Here are results for 3 compounds from paper PMC8349541 (OncoTargets and therapy, 2021).

Experiment [1] concerns SVG p12 normal brain cell line. Kind of experiment: MTS cell viability assay, SVG p12. The format is cell-based, human.
The subject of experiment [2] is GBM8401 glioma cells. Kind of experiment: BrdU proliferation assay, GBM8401. Particulars: GBM8401, 48 h; for effect on cell proliferation: single dose. The format is cell-based, human.
In experiment [3] the test system is GBM8401 glioma cells. Kind of experiment: MTS cell viability assay, GBM8401. The format is cell-based, human. The essentials:
(§1)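 Cells in DMEM with 10% FBS and penicillin/streptomycin at 37°C under 5% CO2, seeded in 96-well plates (LN229 3000, GBM8401 2000 cells per well). Exposed to test compound for 24 h, then incubated 2 h with MTS reagent added to the medium. Absorbance read at 490 nm, and IC50 determined from the viability data.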
Background: Tetrazolium assays rely on reduction of a dye to a coloured formazan, in cell work by metabolically active cells.

Experiment [4] concerns GBM8401 glioma cells. Kind of experiment: Cell cycle analysis. The format is cell-based, human. The conditions noted are these: GBM8401, 48 h, low-dose. The essentials: (§2)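 Treated 48 h, then fixed in 70% ethanol at 4°C and held overnight at −20°C. Washed twice in cold PBS containing 1% FBS, then stained with PI solution containing Tween 20 and RNase A for 30 min at 37°C in the dark. DNA content read by flow cytometry. Mean ± s.d., n = 3, against control by t test or one-way ANOVA.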

The subject of experiment [5] is NHA (normal human astrocyte). Kind of experiment: MTS cell viability assay, NHA. The format is cell-based.
For experiment [6], the system named is GBM8401 glioma cells. The experiment in a line: Wound healing migration assay, GBM8401. The format is cell-based, human. Particulars: GBM8401, 16 h wound healing, dosage under IC50. Summed up:
(§3)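 Cells plated at 1×10^5 per well in 12-well plates at 37°C, 5% CO2. At 90% confluence the medium was removed and the monolayer scratched with a 200 μL pipette tip, then washed three times. Wound imaged at 0 and 16 h, and migration calculated from the change in wound area, with 0 h DMSO-control area set to 100%.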

Experiment [7] has as its system GBM8401 glioma cells. The experiment in a line: Colony formation assay, GBM8401. The format is cell-based, human. The conditions noted are these: GBM8401, cultured 2 weeks. Summed up: (§4)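 Cells seeded at 3000 per well in 6-well plates and grown 2 weeks, with test compound added on day 3. Colonies fixed in methanol and stained with 0.5% crystal violet. Image analysis counted colonies larger than 0.1 mm in diameter. Mean ± s.d., n = 3.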

Experiment [8] concerns LN229 glioma cells. Kind of experiment: Cell cycle analysis. The format is cell-based, human. Particulars: LN229, 48 h, low-dose. The essentials: as §2
Experiment [9] concerns LN229 glioma cells. Kind of experiment: MTS cell viability assay, LN229. The format is cell-based, human. Summed up:
as §1

The test system of experiment [10] is LN229 glioma cells. The experiment in a line: Colony formation assay, LN229. The format is cell-based, human. The conditions noted are these: LN229, cultured 2 weeks. The essentials: as §4
Experiment [11] relates to LN229 glioma cells. The experiment in a line: BrdU proliferation assay, LN229. The format is cell-based, human. The conditions noted are these: for effect on cell proliferation: LN229, 48 h, single dose.
Experiment [12] has as its system LN229 glioma cells. The experiment in a line: Wound healing migration assay, LN229. Particulars: LN229, 16 h wound healing, dosage under IC50. The format is cell-based, human. Summed up: as §3
The mark [13] stands for this setting: SVG p12, MTS assay, 24 h treatment.
The mark [14] stands for this setting: Homo sapiens, Glioma cell, 24 h.

As usually defined, the IC50 is the concentration that inhibits the measured activity by half. Low values mean higher potency, high ones lower potency. Take `O=C(/C=C/c1ccc(O)cc1)CC(=O)/C=C/c1ccc(O)cc1` [Bisdemethoxycurcumin]: the IC50 in [1] (Homo sapiens, SVGp12, 24 h, SVG p12, MTS assay, 24 h treatment) was 30 µM; in [1] (setting [13]) it was 29.2 µM; in experiment [3] (setting [14]), 32.4 µM; in experiment [5] (NHA, MTS assay, 24 h treatment) it was 31.9 µM; in experiment [9] (Homo sapiens, LN-229, 24 h), 26.8 µM. In addition, the “dose effect on cell proliferation (BrdU M1)” value in experiment [2] is “dose-dependently increased M1”; in experiment [11] (LN229 (printed LN299), 48 h), “dose-dependently increased M1”. In addition, the “effect on cell proliferation” value in experiment [2] and in experiment [11] was “significantly increased the cell proliferation” in each case. Moreover, the “effect on cell viability” value is given as “slightly increased cell viability” in [3] (GBM8401, low-dose) and “slightly increased cell viability” in experiment [9] (LN229, low-dose). Further, the “effect on S phase” value in [4] and in [8] was “increased S phase not significantly” in each case. Also, the effect on migration entry in experiment [6] and in [12] was “had no effect on the migration” in each case. In addition, the “effect on colony formation” value in experiment [7] and in experiment [10] was “dose dependently increased colony formation” in each case.
As for `COc1cc(/C=C/C(=O)CC(=O)/C=C/c2ccc(O)c(OC)c2)ccc1O` [Curcumin], the concentration for half-maximal inhibition (IC50) in experiment [1] (Homo sapiens, SVGp12, 24 h) came to 4.19 µM; in experiment [3] (setting [14]), 6.31 µM; in experiment [5] (Homo sapiens, Astrocyte, 24 h) it was 22.2 µM; in experiment [9] (Homo sapiens, LN-229, 24 h), 5.85 µM. The “effect on cell proliferation” value in experiment [2] and in experiment [11] was “suppressed cell proliferation” throughout. Further, the effect on migration result in [6] and in experiment [12] was “dose-dependently inhibited the migration” in each case. For the same compound, the “effect on colony formation” value in [7] and in experiment [10] was “inhibited colony formation” each time.
Turning to Demethoxycurcumin, the IC50 in experiment [1] (setting [13]) was 30 µM; in experiment [3] (GBM8401, MTS assay, 24 h treatment), 17.7 µM; in [5] (NHA, MTS assay, 24 h treatment), 11.3 µM; in experiment [9] (LN229, MTS assay, 24 h treatment) it was 24.5 µM. The “effect on cell proliferation” value in [2] was “reduce”; in experiment [11], “promoted cell proliferation”. The effect on migration result in experiment [6] and in experiment [12] was “had no effect on the migration” each time. In addition, the “effect on colony formation” value in experiment [7] is reported as “not in GBM8401 cells”; in [10], “suppressed colony formation in LN229 cells only in high-dose manner”.
